What was measured:
[1] = target: T1, Polyunsaturated fatty acid 5-lipoxygenase (Rattus norvegicus, UniProt P12527); test: Concentration required for 50 % inhibition of arachidonic acid oxidation by rat 5-lipoxygenase
T1 sequence (P12527 whole entry): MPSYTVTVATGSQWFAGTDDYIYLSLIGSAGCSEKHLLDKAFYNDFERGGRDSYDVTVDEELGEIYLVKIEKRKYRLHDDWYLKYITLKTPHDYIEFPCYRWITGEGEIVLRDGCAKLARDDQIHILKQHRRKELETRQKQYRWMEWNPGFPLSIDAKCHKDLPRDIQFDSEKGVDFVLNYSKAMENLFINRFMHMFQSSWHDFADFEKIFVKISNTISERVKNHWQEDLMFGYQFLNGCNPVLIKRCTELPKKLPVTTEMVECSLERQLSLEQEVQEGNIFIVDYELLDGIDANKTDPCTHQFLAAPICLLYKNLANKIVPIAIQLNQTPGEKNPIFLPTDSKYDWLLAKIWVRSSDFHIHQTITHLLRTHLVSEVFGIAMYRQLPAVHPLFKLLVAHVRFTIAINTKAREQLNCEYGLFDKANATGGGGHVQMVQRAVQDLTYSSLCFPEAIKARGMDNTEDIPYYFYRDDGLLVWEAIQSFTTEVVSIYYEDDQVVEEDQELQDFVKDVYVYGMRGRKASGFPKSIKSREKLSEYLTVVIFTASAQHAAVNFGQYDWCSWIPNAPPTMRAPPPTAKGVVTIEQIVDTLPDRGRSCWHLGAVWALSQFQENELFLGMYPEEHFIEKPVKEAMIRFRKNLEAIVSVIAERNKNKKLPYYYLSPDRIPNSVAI
Procedure, shortened: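 Rat PMN leukocyte 10000g supernatant is used as the enzyme. Incubation is run in 25 mM Na+/K+ phosphate pH 7.3 with 1 mM ATP, 0.5 mM CaCl2 and 0.5 mM mercaptoethanol. Inhibitor from DMSO (500-fold stock) is preincubated 2 min at 37°C. [14C]arachidonic acid is added to 10 μM final for 10 min at 37°C. Conversion to 5-HETE and 5,12-diHETEs is read by TLC radioscan. IC50 is derived by linear regression.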

[2] = target: T2, Polyunsaturated fatty acid 5-lipoxygenase (Homo sapiens, UniProt P09917); test: Concentration required for 50 % inhibition of leukotriene B4 production in human PMN compared with controls in the absence of compound; assay type: functional
T2 sequence (P09917 whole entry): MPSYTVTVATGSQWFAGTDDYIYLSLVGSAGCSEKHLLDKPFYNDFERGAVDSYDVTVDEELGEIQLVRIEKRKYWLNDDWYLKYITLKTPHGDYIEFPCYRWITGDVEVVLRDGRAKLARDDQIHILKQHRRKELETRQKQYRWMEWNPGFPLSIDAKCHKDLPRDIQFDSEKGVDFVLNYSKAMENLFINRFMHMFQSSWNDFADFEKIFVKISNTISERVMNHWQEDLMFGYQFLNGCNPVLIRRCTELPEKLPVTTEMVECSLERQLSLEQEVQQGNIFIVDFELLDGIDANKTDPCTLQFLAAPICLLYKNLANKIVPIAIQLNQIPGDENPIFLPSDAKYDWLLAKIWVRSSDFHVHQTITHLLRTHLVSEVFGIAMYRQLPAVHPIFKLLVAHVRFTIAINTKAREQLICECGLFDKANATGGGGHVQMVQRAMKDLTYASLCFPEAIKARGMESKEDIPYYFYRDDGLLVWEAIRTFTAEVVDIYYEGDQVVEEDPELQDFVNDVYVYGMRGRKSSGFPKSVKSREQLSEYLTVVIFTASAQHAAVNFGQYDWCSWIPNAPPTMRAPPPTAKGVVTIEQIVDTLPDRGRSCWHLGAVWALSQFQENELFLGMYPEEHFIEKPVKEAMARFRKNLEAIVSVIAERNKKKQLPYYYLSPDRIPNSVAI
Procedure, shortened: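 Human PMN are isolated from citrated venous blood by dextran sedimentation, Ficoll-Hypaque and NH4Cl lysis. Cells (5×10^5/mL in HHBSS) are warmed 10 min at 37°C and given compound in DMSO for 2 min. They are stimulated with A23187 (10 μM) for 5 min and stopped with methanol. LTB4 is measured by radioimmunoassay.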

[3] = test system: Rattus norvegicus; test: Effect of antigen-induced dyspnea in hyperreactive inbred rats at 1.5 mg/kg of compound concentration; assay type: functional
Procedure, shortened: (§1)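 Inbred hyperreactive rats receive compound orally 4 h before antigen, as a suspension in 0.4% methocel/0.5% Tween 80 (10 mL/kg). Methysergide (3 μg/kg iv) is given 5 min before ovalbumin aerosol challenge. Respiration is recorded by pneumotachograph. Percent inhibition is reduction in dyspnea duration versus vehicle controls, with Student's t test. ED50 is derived by linear regression.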

[4] = test system: Rattus norvegicus; test: Inhibition of antigen (IgE) induced bronchoconstriction in hyperreactive inbred rats at a compound dose of 0.5 mg/kg; assay type: functional; procedure, shortened: as §1
[5] = test system: Rattus norvegicus; test: Inhibition of antigen (IgE) induced bronchoconstriction in hyperreactive inbred rats at a dose of 1.5 mg/kg; assay type: functional; procedure, shortened: as §1
[6] = test system: Rattus norvegicus; test: Inhibition of antigen (IgE) induced bronchoconstriction in hyperreactive inbred rats at a compound dose of 5.0 mg/kg; assay type: functional; procedure, shortened: as §1
[7] = test system: Rattus norvegicus; test: Inhibition of antigen (IgE) induced bronchoconstriction in hyperreactive inbred rats at a compound dose of 1.5 mg/kg; assay type: functional; procedure, shortened: as §1
[8] = target: T3, Seed linoleate 13S-lipoxygenase-1 (Glycine max, UniProt P08170); test: Inhibitory activity towards soybean lipoxygenase
T3 sequence (P08170 whole entry): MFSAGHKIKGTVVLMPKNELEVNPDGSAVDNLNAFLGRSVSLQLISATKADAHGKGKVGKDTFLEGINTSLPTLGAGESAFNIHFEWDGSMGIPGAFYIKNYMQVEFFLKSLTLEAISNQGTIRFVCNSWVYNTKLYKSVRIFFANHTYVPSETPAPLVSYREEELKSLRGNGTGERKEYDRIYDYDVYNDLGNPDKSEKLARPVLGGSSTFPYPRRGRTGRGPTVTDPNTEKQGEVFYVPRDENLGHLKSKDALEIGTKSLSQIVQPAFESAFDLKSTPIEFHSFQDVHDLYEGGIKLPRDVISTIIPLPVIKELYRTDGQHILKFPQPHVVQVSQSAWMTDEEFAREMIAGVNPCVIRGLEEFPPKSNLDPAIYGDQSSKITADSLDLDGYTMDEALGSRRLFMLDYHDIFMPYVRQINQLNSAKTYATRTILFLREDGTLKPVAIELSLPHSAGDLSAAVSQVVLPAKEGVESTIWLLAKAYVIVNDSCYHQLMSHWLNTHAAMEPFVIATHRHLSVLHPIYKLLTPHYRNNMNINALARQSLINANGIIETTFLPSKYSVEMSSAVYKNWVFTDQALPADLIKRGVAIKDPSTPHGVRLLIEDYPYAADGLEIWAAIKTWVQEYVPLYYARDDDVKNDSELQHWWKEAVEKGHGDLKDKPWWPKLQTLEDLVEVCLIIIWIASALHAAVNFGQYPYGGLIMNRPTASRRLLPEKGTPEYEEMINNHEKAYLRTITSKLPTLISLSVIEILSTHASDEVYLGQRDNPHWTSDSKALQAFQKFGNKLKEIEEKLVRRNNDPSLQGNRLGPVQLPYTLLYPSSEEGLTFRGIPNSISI

[9] = species on record: Rattus norvegicus; test: Inhibition of hyperalgesia response induced by subplantar injection of platelet-activating factor in rat; assay type: functional
[10] = test system: Rattus norvegicus; test: Effect of antigen-induced dyspnea in hyperreactive inbred rats at 0.5 mg/kg of compound concentration; assay type: functional; procedure, shortened: as §1
[11] = test system: Rattus norvegicus; test: Inhibition of antigen (IgE) induced bronchoconstriction in hyperreactive inbred rats at a compound dose of 0.15 mg/kg; assay type: functional; procedure, shortened: as §1
[12] = test system: Saimiri sciureus; test: Inhibition of increase in pulmonary resistance and decrease in dynamic compliance of ascaris antigen-induced bronchoconstriction in squirrel monkeys at 0.25 mg/kg compound concentration

Structure (SMILES)	IC50 [1]	IC50 [2]	also measured
CCCc1ccc2oc(Cc3ccc(OC)cc3)c(C)c2c1O	130 nM	31 nM	ED50 [3]: < 0.5 mg/kg; inhibition in vivo at 0.5 mg/kg [4]: 55%; inhibition in vivo at 1.5 mg/kg [5]: 64%; inhibition in vivo at 5 mg/kg [6]: 66%
CCCc1cc(Cl)c2oc(Cc3ccccc3)c(C)c2c1O	–	30 nM	–
COc1ccc(Cc2oc3c(Cl)ccc(O)c3c2C)cc1	2000 nM	376 nM	–
CCCc1cc(Cl)c2oc(Cc3ccc(OC)cc3OC)c(C)c2c1O	–	13 nM	–
CCCc1cc(Cl)c2oc(Cc3ccc(OC)cc3)c(CCC)c2c1O	–	20 nM	–
CCCc1cc(Cl)c2oc(Cc3ccc(Cl)cc3)c(C)c2c1O	–	26 nM	–
CCCc1cc(Cl)c2oc(Cc3ccc(OCC(=O)O)cc3)c(C)c2c1O	–	105 nM	inhibition in vivo at 1.5 mg/kg [5]: 28%
COc1ccc(Cc2oc3cccc(O)c3c2C)cc1	2070 nM	574 nM	–

Continued, in another order:

IC50 [1]	IC50 [2]	Structure (SMILES)	also measured
129 nM	7 nM	CCCc1cc(F)c2oc(Cc3ccc(OC)cc3)c(C)c2c1O	–
–	46 nM	COc1ccc(Cc2oc3c(Cl)cc(C)c(O)c3c2C)cc1	–
140 nM	12 nM	CCCc1cc(C)c2oc(Cc3ccc(OC)cc3)c(C)c2c1O	inhibition in vivo at 5 mg/kg [6]: 55%; inhibition in vivo at 1.5 mg/kg [7]: 49%
–	20 nM	C=CCc1cc(Cl)c2oc(Cc3ccc(OC)cc3)c(C)c2c1O	–
–	291 nM	CCOCc1cc(Cl)c2oc(Cc3ccc(OC)cc3)c(C)c2c1O	–
–	2130 nM	COc1ccc(Cc2oc3c(Cl)cc(CCC(=O)O)c(O)c3c2C)cc1	inhibition in vivo at 1.5 mg/kg [5]: 11%
36 nM	–	CCCc1cc(Cl)c2oc(Cc3ccc(OC)cc3)c(C)c2c1O	IC50 [8]: 30 µM; AD100 [9]: 1.5 mg/kg; ED50 [10]: 0.7 mg/kg; inhibition in vivo at 0.15 mg/kg [11]: 36%; inhibition in vivo at 0.5 mg/kg [4]: 48%; inhibition in vivo at 1.5 mg/kg [5]: 56%; inhibition in vivo at 0.25 mg/kg [12]: > 85%
–	860 nM	COc1ccc(Cc2oc3c(Cl)cc(Cl)c(O)c3c2C)cc1	–
–	99 nM	COc1ccc(Cc2oc3c(Cl)cc(C(C)(C)C)c(O)c3c2C)cc1	inhibition in vivo at 1.5 mg/kg [5]: 32%
161 nM	76 nM	COc1ccc(Cc2oc3c(Cl)cc(CCCO)c(O)c3c2C)cc1	inhibition in vivo at 0.15 mg/kg [11]: 39%; inhibition in vivo at 0.5 mg/kg [4]: 58%
